Source: PubChem
Hits are enriched below; roughly 5.4% of the tested compounds scored in any of these assays.
Rev-RRE block – HIV-1 Rev-RRE binding inhibitors, primary screen, biochemical, FRET, protein-RNA interaction. Rev peptide-RRE RNA binding. P05866. inhibition, % at 8 µM. 0.79% of 97,000 active;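 active = inhibition above the screen-wide mean plus 3 SD, cut at about 35% in these data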;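 note: 0% = median DMSO wells and 100% = median Neomycin B control wells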
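System: Cy5-labelled duplex RRE RNA binding fluorescein-labelled HIV Rev peptide; Signal: fluorescein-to-Cy5 FRET, 480 nm excitation; Also added: labelled Rev peptide; Compound: one concentration, 8 µM nominal; Buffer or medium: HEPES pH 7.5 salt buffer with EDTA; Read-out: % inhibition of FRET ratio versus controls; Schedule: 5 min preincubation and 15 min binding, 25 °C.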
EphB4 ephrin blk – EphB4-ephrin-B2 interaction antagonists, primary screen, biochemical, TNYL-RAW peptide probe, fluorescence polarization. Ephrin type-B receptor 4 (Homo sapiens), P54760. EphB4 LBD / TNYL-RAW-Alexa532 peptide. inhibition, % at 7 µM. 0.15% of 97,000 active. AID 720, 2007;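 active = inhibition above the screen-wide mean inhibition plus 3 SD, cut at about 15% in these data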;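 note: 0% = DMSO wells and 100% = excess unlabeled TNYL-RAW peptide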
Cav32 inh – Cav3.2 calcium influx blockers – cell-based, Fluo-4 calcium fluorescence, FDSS, MLSMR library, primary screen | 4% of 100,000 active | AID 449739, 2010 | Voltage-dependent T-type calcium channel subunit alpha-1H (Homo sapiens), O95180 | B-score at 10 µM | Cav3.2-expressing cells; active compounds read low;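 active = single-dose well whose peak fluorescence ratio is a statistical outlier from its plate by either plate-standardised score or position-corrected B-score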
hDAT+cocaine – changed hDAT dopamine uptake under cocaine IC80, either direction, primary screen, cocaine antagonist project, cell-based, LLC-PK1 hDAT, [14C]-dopamine uptake, MLSMR; Sodium-dependent dopamine transporter (Homo sapiens), Q01959; LLC-PK1 hDAT cells, [14C]-dopamine uptake with cocaine IC80; actives deviate in either direction; B-score at 10 µM; 1.3% of 110,000 active;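 active = Z score or B-score, a plate-position-corrected score, falls beyond the plate's 99.7% confidence bounds, in either direction; inactive = both scores lie inside the 99.7% bounds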;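 note: scored against the spread of the other compound wells on the same plate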
Target sequence (Q01959 whole entry, looked up): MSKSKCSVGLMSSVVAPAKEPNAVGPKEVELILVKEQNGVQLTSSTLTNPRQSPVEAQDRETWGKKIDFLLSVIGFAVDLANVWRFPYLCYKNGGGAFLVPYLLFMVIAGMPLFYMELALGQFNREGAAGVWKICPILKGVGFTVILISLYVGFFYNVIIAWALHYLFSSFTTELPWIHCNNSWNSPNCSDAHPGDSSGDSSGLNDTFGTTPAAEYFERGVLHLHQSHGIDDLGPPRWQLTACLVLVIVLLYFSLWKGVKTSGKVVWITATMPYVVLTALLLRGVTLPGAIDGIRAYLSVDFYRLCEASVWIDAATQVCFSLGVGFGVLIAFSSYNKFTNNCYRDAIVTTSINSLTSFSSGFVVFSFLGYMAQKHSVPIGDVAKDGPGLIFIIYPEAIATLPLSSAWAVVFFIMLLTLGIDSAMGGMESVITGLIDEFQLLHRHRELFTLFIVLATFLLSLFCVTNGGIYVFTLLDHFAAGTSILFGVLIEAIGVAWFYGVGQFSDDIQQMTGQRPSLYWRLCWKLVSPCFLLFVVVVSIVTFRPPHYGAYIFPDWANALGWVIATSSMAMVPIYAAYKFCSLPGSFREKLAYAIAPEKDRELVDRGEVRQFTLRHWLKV
* = called active by the depositor; . = not tested or not shown; [ ] = another dose, or the depositor's remark.

SMILES	Rev-RRE block	EphB4 ephrin blk	Cav32 inh	hDAT+cocaine
COc1ccc([C@H]2/C=C\CN(C(=O)c3ccccc3)[C@@H](C)C(=O)N2Cc2ccc(F)cc2)cc1	.	.	-0.88	0.52
CCn1c(C)c(C(C)=O)c(N2CCN(c3ccccc3)CC2)nc1=S	42*	-3	0.69	0.57
O=C(CN1CCCC1)N1CCCc2c1c(=O)oc1ccc(OCc3ccccc3)cc21	10	3	0.79	2.2*
COC(=O)c1sccc1NC(=O)CSc1ccccc1NS(=O)(=O)c1ccc(F)cc1	10	0	-5.6*	0.77
Cn1c(CCNC(=O)c2ccccc2)nc2cc(NC(=O)C3CCCCC3)ccc21	6	2	1.7	-0.29
Cc1cc(C)cc(N(CC(=O)N2CCn3c2nc2ccccc23)S(=O)(=O)c2c(C)noc2C)c1	7	2	-5.6*	0.15
O=C(c1ccc2nc(N3CCCCC3)sc2c1)N1CCN(Cc2ccc3c(c2)OCO3)CC1	.	.	-4*	1.1
COCCn1c(N)c(NCc2ccccc2)c(=O)n(CC(=O)Nc2cc(C)ccc2C)c1=O	3	-3	-0.14	2*
CC(C)Oc1ccc(Cl)cc1Nc1nc(NCCO)nc(N2CCCC2)n1	.	.	1	0.49
O=C(c1cc(-c2cccs2)nc2ccccc12)N1CCN(S(=O)(=O)c2ccccc2)CC1	13	4	-4.3*	1.1
OCCCc1nc2n(n1)C(c1cccs1)C=C(c1ccccc1)N2 (stereo unspecified)	137*[fluorescence artefact?]	5	-9.9*	0.9
Cc1ccc(NC(=O)NC(=O)CN2C(=O)NC3(CCc4ccccc43)C2=O)c(C)c1 (stereo unspecified)	8	-2	-2.2	2.5*
CC[C@H]1OC(=O)[C@H](C)[C@@H](O[C@H]2C[C@@](C)(OC)[C@@H](O)[C@H](C)O2)[C@H](C)[C@@H](O[C@@H]2O[C@H](C)C[C@H](N(C)C)[C@H]2O)[C@](C)(OC)C[C@@H](C)C(=O)[C@H](C)[C@@H](O)[C@]1(C)O	.	.	-0.44	-0.11
CC(C)C[C@H](NC(=O)c1[nH]cnc1C(=O)Nc1ccccc1)C(=O)OC(C)(C)C	.	.	1.6	1.9
CCN(CC)CCn1c(NCc2nc3ccccc3n2Cc2ccccc2)nc2ccccc21	18	-2	-4.2*	0.84
Cc1ccc(S(=O)(=O)C2(C(=O)Nc3cccnc3)CC2)cc1	9	-2	0.12	-0.65
CCOC(=O)CSc1nnc(CNc2ccc(Cl)cc2)n1Cc1ccccc1	5	-6	-0.82	0.18
c1ccc(C2=Nc3ccccc3SC2c2nc3ccccc3[nH]2)cc1 (stereo unspecified)	7	7	-0.02	-0.53
CCc1ccc(OCC(=O)NCCOc2ccccc2)cc1	4	2	-4.4*	-0.85
CC[C@H](C)/C=C/C1=CC2=C(Cl)C(=O)[C@@]3(C)OC(=O)C(C(=O)[C@H](C)[C@@H](C)O)=C3C2=CO1	.	.	-0.39	-0.1
COC(=O)C1=C(C)N(CCc2cc(OC)c(OC)c(OC)c2)C(=O)N[C@H]1c1ccccc1	.	.	-0.46	0.67
O=C(CSc1ncn(-c2ccccc2)n1)Nc1nc2ccccc2s1	11	-2	-3.1	1.5
CN(c1ccccc1)S(=O)(=O)c1cccc(NC(=O)Cn2cnc3ccccc3c2=O)c1	12	11	-7*	-1
CCc1cccc(C)c1NC(=S)NCCc1c(C)[nH]c2ccc(C)cc12	.	.	-3.4*	1.5
O=c1cc(N2CCN(c3ccc(F)cc3)CC2)[nH]c(=O)n1Cc1ccc(F)cc1	0	3	-8.8*	1.2
SMILES	Rev-RRE block	EphB4 ephrin blk	Cav32 inh	hDAT+cocaine
Cc1ccc(-c2noc(CSc3nnc(Cc4cccs4)n3-c3ccccc3)n2)cc1	-1	-7	-7.6*	-0.21
CCOc1ccccc1CN(CCc1ccc2c(c1)OCO2)Cc1ccccn1	8	3	-4.3*	0.69
Cc1ccc2nc(N/N=C/c3ccccc3C#N)nc(-c3ccccc3)c2c1	7	-1	-0.57	3.1*
Cc1cc(Br)ccc1OCCCCNC(C)(C)C	0	-13	1.4	1.2
CCOc1cc(C2C(C(=O)c3ccc(C)o3)=C(O)C(=O)N2CCc2ccccc2)ccc1O (stereo unspecified)	6	-2	-2.5	-4.6*
C=C1CCN([C@@H](CC(C)C)C(=O)NCc2cc(OC)c(OC)c(OC)c2)S(=O)(=O)c2ccccc21	.	.	-0.12	1.2
CCc1ccc(C(C(=O)NCCOC)N(C(=O)Cn2nnc3ccccc32)c2cccnc2)cc1 (stereo unspecified)	1	5	0.84	0.4
C/C(=N\O)C(=O)OC1CC(C)CCC1C(C)C (stereo unspecified)	8	-1	-4.7*	0.026
CC(Oc1ccc(-c2ccccc2)c(F)c1)c1ccn(S(=O)(=O)c2ccc(Cl)cc2)n1 (stereo unspecified)	22	2	-5.1*	-1.2
Cc1noc(C)c1CSCC(=O)OCc1nc2ccccc2c(=O)n1CC#N	.	.	0.35	0.34
COc1ccc(CN(Cc2cccnc2)C(=S)NCCc2ccccc2)cc1OC	5	3	-0.5	2*
CCCN1C=CC(=C/C=C(\C#N)C(=O)OCC)C=C1	136*[fluorescence artefact?]	5	-3	-1.7
O=C1CCCC(=O)C1=Cc1c[nH]c2ccccc12	6	5	1.4	0.75
CCOc1cc(S(=O)(=O)Nc2ccccc2CC)ccc1Cl	19	3	-5.8*	0.93
O=C(/C=C/c1ccc2c(c1)OCO2)NCCSCc1ccc(Cl)cc1Cl	11	-2	-6.3*	-0.39
Cc1cccc(NC(=O)C2CCCN2S(=O)(=O)c2cccc3cccnc23)c1 (stereo unspecified)	4	4	-0.17	1.2
c1coc(CNc2c3c(nc4ccccc24)CCC3)c1	36*	6	-1.3	0.38
Cc1cccc(N(CC(=O)Nc2ccc(F)cc2)S(C)(=O)=O)c1	7	7	-0.16	-0.77
CCC1CCCCN1S(=O)(=O)c1ccc(C(=O)Nc2nnc(-c3ccccc3Cl)o2)cc1 (stereo unspecified)	12	2	-7.9*	0.36
COc1ccc(-n2c(=O)c3c4c(sc3n3c(C)nnc23)CC(C)CC4)cc1 (stereo unspecified)	8	1	.	.
CCCn1c(SCC(=O)N2c3ccccc3CCc3ccccc32)nc2c1c(=O)n(C)c(=O)n2C	2	-4	0.48	-0.072
Cc1ccc(S(=O)(=O)/C(C#N)=C/c2c(N3CC(C)OC(C)C3)nc3c(C)cccn3c2=O)cc1 (stereo unspecified)	15	-8	-2.7	0.39
CCOCCOC(=O)C1=C(C)NC2=C(C(=O)CC(c3cccs3)C2)C1c1ccsc1 (stereo unspecified)	-2	-15	-0.94	0.25
COc1ccc(NC(=O)C(=O)N2N=C(C(C)C)CC2(O)C(F)(F)F)cc1 (stereo unspecified)	2	0	0.066	-0.2
